Results published in ChEMBL document CHEMBL1126301, “Anti-HIV-I activity of linked lexitropsins” (J Med Chem, 1992).
pEC50, pIC50: −log10 of the molar value. Values after ≈ are worked out from the molar mass of the structure shown. Active and inactive are the calls of the source. The calls are words filed in the database; no cut-off is given here.

How the values were obtained:
CCRF-CEM [1] = assay: Inhibition of T4-lymphocytes (CEM cell line) infected with HIV-1.; type: functional, cell-based; conditions: Homo sapiens
CCRF-CEM [2] = assay: Inhibitory activity against T4-lymphocytes (CEM cell line) infected with HIV-1; inactive; type: functional, cell-based; conditions: Homo sapiens
[3] = Therapeutic index(TI) was measured as ratio of TD50 and MIC50 (Retrovirus); conditions: retroviridae
Murine leukemia virus [4] = assay: Inhibitory activity on moloney murine leukemia retrovirus.; type: functional
Outline: (§1)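 SC-1 cells (3.5 × 10⁴ mL⁻¹) seeded in 5% FBS-MEM 1 day ahead. Compound dilutions added in triplicate, then 20-40 pfu Moloney virus per well, shaken at 0, 30 and 60 min. Incubated 5 days, 37 °C, 5% CO₂; viability checked for toxicity. Then UV 3 min, XC cells overlaid (2 × 10⁵ mL⁻¹), 4 days, 0.5% crystal violet stain, plaques counted. MIC₅₀ interpolated between two dilutions.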

CCRF-CEM [5] = assay: Inhibitory activity against T4-lymphocytes (CEM cell line) infected with HIV-1; moderate; type: functional, cell-based; conditions: Homo sapiens
Murine leukemia virus [6] = assay: Concentration inhibiting moloney murine leukemia retrovirus; type: functional; outline: as §1
CCRF-CEM [7] = assay: Inhibitory activity against T4-lymphocytes (CEM cell line) infected with HIV-1; active; type: functional, cell-based; conditions: Homo sapiens
[8] = system: Human immunodeficiency virus 1; assay: Inhibitory activity against HIV-1 in T4-lymphocytes (CEM cell line).; type: functional, organism-based; conditions: Human immunodeficiency virus 1, CCRF-CEM
HIV-1 = assay: Therapeutic index (TI) was measured as ratio of IC50 and EC50 (HIV-1); conditions: human immunodeficiency virus 1; read-out: TI50

| pIC50 (CCRF-CEM [1]) | pEC50 [8] | SMILES | TI [3] [TD50/MIC50] | TD50 (Murine leukemia virus [4]) [µg/mL] | Activity (CCRF-CEM [5]) | also measured |
| --- | --- | --- | --- | --- | --- | --- |
| 3.74 | 5.25 | Cn1cc(NC(=O)c2cc(NC(=O)[C@@H]3CCCC[C@H]3C(=O)Nc3cc(C(=O)Nc4cc(C(=O)NCCC(=N)N)n(C)c4)n(C)c3)cn2C)cc1C(=O)NCCC(=N)N | – | – | Moderate | – |
| < 4.00 | – | Cn1cc(NC(=O)c2cc(NC(=O)c3cc(NC(=O)CCCCCCC(=O)Nc4cc(C(=O)Nc5cc(C(=O)Nc6cc(C(=O)NCCC(=N)N)n(C)c6)n(C)c5)n(C)c4)cn3C)cn2C)cc1C(=O)NCCC(=N)N | – | – | – | Activity (CCRF-CEM [2]): inactive |
| 3.77 | 4.33 | Cn1cc(NC(=O)c2cc(NC(=O)[C@H]3CCC[C@@H]3C(=O)Nc3cc(C(=O)Nc4cc(C(=O)NCCC(=N)N)n(C)c4)n(C)c3)cn2C)cc1C(=O)NCCC(=N)N | – | – | Moderate | – |

Further lines, the compound ahead of its results:

| SMILES | pIC50 (CCRF-CEM [1]) | pEC50 [8] | TI [3] [TD50/MIC50] | TD50 (Murine leukemia virus [4]) [µg/mL] | Activity (CCRF-CEM [5]) | also measured |
| --- | --- | --- | --- | --- | --- | --- |
| Cn1cc(NC(=O)[C@@H]2CCC(N)=N2)cc1C(=O)NCCC(=N)N | < 3.90 | – | – | – | – | Activity (CCRF-CEM [2]): inactive |
| Cl.Cl.Cn1cc(NC(=O)c2cc(NC(=O)c3cc(NC(=O)/C=C\C(=O)Nc4cc(C(=O)Nc5cc(C(=O)Nc6cc(C(=O)NCCC(=N)N)n(C)c6)n(C)c5)n(C)c4)cn3C)cn2C)cc1C(=O)NCCC(=N)N | – | – | 7.52 | 84.29 | – | Activity (CCRF-CEM [2]): inactive |
| Cl.Cl.Cn1cc(NC(=O)c2cc(NC(=O)c3cc(NC(=O)c4cncc(C(=O)Nc5cc(C(=O)Nc6cc(C(=O)Nc7cc(C(=O)NCCC(=N)N)n(C)c7)n(C)c6)n(C)c5)c4)cn3C)cn2C)cc1C(=O)NCCC(=N)N | – | – | – | >100 | Moderate | MIC50 (Murine leukemia virus [6]): > 100 µg/mL |
| Cl.Cl.Cn1cc(NC(=O)c2cc(NC(=O)c3cc(NC(=O)c4cccc(C(=O)Nc5cc(C(=O)Nc6cc(C(=O)Nc7cc(C(=O)NCCC(=N)N)n(C)c7)n(C)c6)n(C)c5)c4)cn3C)cn2C)cc1C(=O)NCCC(=N)N | – | – | 2 | >100 | – | Activity (CCRF-CEM [7]): Active; MIC50 (Murine leukemia virus [6]): > 50 µg/mL |
| Nc1ccn([C@H]2CC[C@@H](CO)O2)c(=O)n1 [ZALCITABINE] | – | – | > 135.14 | >100 | – | MIC50 (Murine leukemia virus [6]): 0.74 µg/mL (≈ 3.5 µM) |
| Cn1cc(NC(=O)c2cc(NC(=O)Nc3cc(C(=O)Nc4cc(C(=O)NCCC(=N)N)n(C)c4)n(C)c3)cn2C)cc1C(=O)NCCC(=N)N | – | 4.92 | – | – | Moderate | – |
| Cn1cc(NC(=O)c2cc(NC(=O)[C@H]3CCC(N)=N3)c[nH]2)cc1C(=O)NCCC(=N)N | 3.12 | 4.04 | – | – | Moderate | selectivity ratio (HIV-1): 8.2 |
| Cn1cc(NC(=O)c2cc(NC(=O)c3cccc(C(=O)Nc4cc(C(=O)Nc5cc(C(=O)NCCC(=N)N)n(C)c5)n(C)c4)c3)cn2C)cc1C(=O)NCCC(=N)N | – | 5.45 | – | – | – | Activity (CCRF-CEM [7]): Active |
| Cn1cc(NC(=O)c2cc(NC(=O)[C@H]3C[C@@H]3C(=O)Nc3cc(C(=O)Nc4cc(C(=O)NCCC(=N)N)n(C)c4)n(C)c3)cn2C)cc1C(=O)NCCC(=N)N | – | 5.46 | – | – | Moderate | – |
| Cn1cc(NC(=O)[C@H]2CCC(N)=N2)cc1C(=O)NCCC(=N)N | < 3.90 | – | – | – | – | Activity (CCRF-CEM [2]): inactive |
| Cl.Cl.Cn1cc(NC(=O)c2cc(NC(=O)c3cc(NC(=O)C4CCC4C(=O)Nc4cc(C(=O)Nc5cc(C(=O)Nc6cc(C(=O)NCCC(=N)N)n(C)c6)n(C)c5)n(C)c4)cn3C)cn2C)cc1C(=O)NCCC(=N)N (stereo not given) | – | – | 1.7 | 83.5 | Moderate | MIC50 (Murine leukemia virus [6]): > 50 µg/mL |
| Cl.Cl.Cn1cc(NC(=O)c2cc(NC(=O)c3cc(NC(=O)c4ccccc4C(=O)Nc4cc(C(=O)Nc5cc(C(=O)Nc6cc(C(=O)NCCC(=N)N)n(C)c6)n(C)c5)n(C)c4)cn3C)cn2C)cc1C(=O)NCCC(=N)N | – | – | > 1.26 | >100 | – | – |
| Cn1cc(NC(=O)c2cc(NC(=O)c3cc(NC(=O)CCC(=O)Nc4cc(C(=O)Nc5cc(C(=O)Nc6cc(C(=O)NCCC(=N)N)n(C)c6)n(C)c5)n(C)c4)cn3C)cn2C)cc1C(=O)NCCC(=N)N | – | – | – | – | – | Activity (CCRF-CEM [2]): inactive |
| Cl.Cl.Cn1cc(NC(=O)c2cc(NC(=O)c3cc(NC(=O)c4cccc(C(=O)Nc5cc(C(=O)Nc6cc(C(=O)Nc7cc(C(=O)NCCC(=N)N)n(C)c7)n(C)c6)n(C)c5)n4)cn3C)cn2C)cc1C(=O)NCCC(=N)N | – | – | > 4.4 | >100 | – | Activity (CCRF-CEM [7]): Active |
